Test results taken from article PMC9046076 (International Journal for Parasitology: Drugs and Drug …, 2022).
Where two headings read alike, the source gives them in different places.

Assays:
[1] = tested on: T. gondii type I RH strain; test: In vitro T. gondii type I RH; assay type: cell-based, Toxoplasma gondii; settings: for IC50: Toxoplasma gondii, HFF; for reduction of T. gondii parasite growth: 11 μM, added immediately after infection, 48 h, HFF cells; for SI T. gondii (selectivity index): SI = IC50 HCT-8 (or HFF)/IC50 parasite (at 0 h p.i.)
Summary of the method: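 Single-concentration screen: confluent HFF monolayers in IMDM were infected with about 5 × 10³ RH-YFP tachyzoites per well, and test compound (11 μM final, in DMSO) was added immediately. Controls were atovaquone at 0.5 μM, DMSO vehicle and uninfected background wells. After 48 h at 37 °C with 5% CO₂, YFP was quantified from 9 thresholded 20× images per well. Percent inhibition was taken against DMSO; triplicates, repeated at least thrice.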

[2] = WST-1 cytotoxicity assay in uninfected HCT-8 cells; assay type: cell-based; settings: human
Summary of the method: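 HCT-8 cells (5 × 10⁴/well) were grown overnight at 37 °C, 5% CO₂ in phenol-red-free RPMI-1640 with added glucose, bicarbonate, pyruvate and 10% heat-inactivated FBS. They were treated with test compound (20 μM screen or dose range) or DMSO for 48 h. WST-1 was then added for 1 h at 37 °C in the dark, and absorbance read at 440 nm (reference 690 nm). % toxicity = (OD_DMSO − OD_compound)/OD_DMSO × 100. IC50 by nonlinear regression of triplicate means.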

[3] = WST-1 cytotoxicity assay in uninfected HFF cells; assay type: cell-based; settings: human
[4] = tested on: C. parvum AUCP-1 isolate; test: In vitro C. parvum growth inhibition in HCT-8 cells, immunofluorescence assay; assay type: cell-based, Cryptosporidium parvum; settings: for IC50: Cryptosporidium parvum; for SI C. parvum (selectivity index): SI = IC50 HCT-8 (or HFF)/IC50 parasite (at 0 h p.i.)
Summary of the method: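 Confluent HCT-8 monolayers in supplemented RPMI-1640 infected with 10⁵ freshly excysted sporozoites per well. […] After 72 h, cells were fixed in methanol-acetic acid (9:1), permeabilised, blocked with 5% goat serum and stained overnight at 4 °C with fluorescein anti-C. parvum antibody. Imaged at 20×, triplicates, three assays, nonlinear regression IC50; SI = host-cell IC50/parasite IC50 (0 h p.i.).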

[5] = tested on: T. gondii type II ME49 strain; test: In vitro T. gondii type II ME49; assay type: cell-based; settings: Toxoplasma gondii, HFF, 48 h, read-out: IC50 against T. gondii Type II (ME49) in HFF cells
[6] = tested on: T. gondii Type II (ME49) cysts in rats' brains; assay type: in vivo, Toxoplasma gondii; settings: JS-2-41 3 mg/kg; for reduction in the number of Toxoplasma cysts in the brain: infected rats, 14 days of treatment, JS-2-44 4 mg/kg i.p.; for decrease in brain cysts compared to untreated rats: male Brown Norway rats, i.p. daily for 14 days, JS-2-44 4 mg/kg
Summary of the method: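 Male Brown Norway rats, 4 weeks old, were acclimatised 7 days, then inoculated i.m. with 5 × 10⁴ ME49 tachyzoites in 0.1 ml PBS. Once brain cysts were confirmed in two untreated rats, groups (n = 3) received daily i.p. test compound or atovaquone (5 mg/kg) in 0.2 ml 5% DMSO/PBS for 2 weeks; untreated rats got vehicle. Brains were homogenised in 5 ml PBS, cysts counted in 50 μl on 3 slides (10×) and scaled to total volume. One-way ANOVA with Dunnett.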

[7] = read-out: Parasite IC50 T. gondii 0h p.i
[8] = read-out: Parasite IC50 T. gondii 2h p.i
[9] = HCT-8, read-out: Parasite IC50 C. parvum 0h p.i
[10] = HCT-8, read-out: Parasite IC50 C. parvum 2h p.i

SMILES | IC50 [1, 7] [µM] | IC50 [1, 8] [µM] | IC50 at 48 h [2] [µM] | reduction of T. gondii parasite growth [1] | IC50 at 48 h [3] [µM] | IC50 [4, 9] [µM] | IC50 [4, 10] [µM] | SI C. parvum (selectivity index) [4] | further results
O=C1C(O)=C([C@H]2CC[C@H](c3ccc(Cl)cc3)CC2)C(=O)c2ccccc21 [ATQ, atovaquone, reference compound] | 0.084 | 0.087 | – | – | – | – | – | – | –
C#CC(C)(C)NC(=O)c1cc2c(F)cc(F)cc2[nH]1 [JS-2-15, 4,6-Difluoro-N-(2-methylbut-3-yn-2-yl)-1H-indole-2-carboxamide] | – | – | 109 | – | – | – | – | – | –
CC(C)(NC(=O)c1cc2c(F)cc(F)cc2[nH]1)c1cn(Cc2ccccc2)nn1 [JS-2-18, N-(2-(1-Benzyl-1H-1,2,3-triazol-4-yl)propan-2-yl)-4,6-difluoro-1H-indole-2-carboxamide] | – | – | 205 | – | – | – | – | – | –
CC(C)(NC(=O)c1cc2c(F)cc(F)cc2[nH]1)c1cn(C23CC4CC(CC(C4)C2)C3)nn1 [JS-2-19, N-(2-(1-(Adamantan-1-yl)-1H-1,2,3-triazol-4-yl)propan-2-yl)-4,6-difluoro-1H-indole-2-carboxamide] | 8.51 | 10.6 | – | over 50% | 108 | – | – | – | SI T. gondii (selectivity index) [1]: 12.66
C#CC(C)(C)NC(=O)c1cc2c(Cl)cc(Cl)cc2[nH]1 [JS-2-22, 4,6-Dichloro-N-(2-methylbut-3-yn-2-yl)-1H-indole-2-carboxamide] | – | – | 101 | – | – | 12.3 | 12.5 | 8.24 | –
CC(C)(NC(=O)c1cc2c(F)cc(F)cc2[nH]1)c1cn(Cc2ccccc2Cl)nn1 [JS-2-25, N-(2-(1-(2-Chlorobenzyl)-1H-1,2,3-triazol-4-yl)propan-2-yl)-4,6-difluoro-1H-indole-2-carboxamide] | – | – | 107 | – | – | – | – | – | –
CC(C)(NC(=O)c1cc2c(Cl)cc(Cl)cc2[nH]1)c1cn(Cc2ccccc2)nn1 [JS-2-27, N-(2-(1-Benzyl-1H-1,2,3-triazol-4-yl)propan-2-yl)-4,6-dichloro-1H-indole-2-carboxamide] | – | – | 254 | – | – | 9.37 | 10.7 | 27.09 | –
CC(C)(NC(=O)c1cc2c(Cl)cc(Cl)cc2[nH]1)c1cn(Cc2ccccc2Cl)nn1 [JS-2-28, 4,6-Dichloro-N-(2-(1-(2-chlorobenzyl)-1H-1,2,3-triazol-4-yl)propan-2-yl)-1H-indole-2-carboxamide] | 11.6 | 19.2 | 233 | over 50% | 209 | 8.32 | 8.59 | 28.05 | –
CC(C)(NC(=O)c1cc2c(Cl)cc(Cl)cc2[nH]1)c1cn(Cc2cccc(Cl)c2)nn1 [JS-2-30, 4,6-Dichloro-N-(2-(1-(3-chlorobenzyl)-1H-1,2,3-triazol-4-yl)propan-2-yl)-1H-indole-2-carboxamide] | 5.43 | 6.32 | 193 | over 50% | 268 | 5.05 | 5.86 | 38.16 | –
CC(C)(NC(=O)c1cc2c(Cl)cc(Cl)cc2[nH]1)c1cn(C23CC4CC(CC(C4)C2)C3)nn1 [JS-2-31, N-(2-(1-(Adamantan-1-yl)-1H-1,2,3-triazol-4-yl)propan-2-yl)-4,6-dichloro-1H-indole-2-carboxamide] | 7.88 | 12.1 | – | over 50% | 135 | – | – | – | SI T. gondii (selectivity index) [1]: 17.15
c1ccc(-c2cn(C34CC5CC(CC(C5)C3)C4)nn2)cc1 [JS-2-40, 1-(Adamantan-1-yl)-4-phenyl-1H-1,2,3-triazole] | – | – | 135 | – | – | – | – | – | –
CC1(C)COC(c2ccc(-c3cn(C45CC6CC(CC(C6)C4)C5)nn3)cc2)OC1 [JS-2-41, 1-(Adamantan-1-yl)-4-(4-(5,5-dimethyl-1,3-dioxan-2-yl)phenyl)-1H-1,2,3-triazole] | 1.94 | 2.15 | – | over 50% | 168 | – | – | – | IC50 [5]: 1.5 µM; reduction in the number of Toxoplasma cysts in the brain [6]: over 90%; decrease in brain cysts compared to untreated rats [6]: 10 fold
CC(C)(NC(=O)c1cc2c(F)cc(F)cc2[nH]1)c1cn(Cc2ccc(Cl)c(Cl)c2)nn1 [JS-2-43, N-(2-(1-(3,4-Dichlorobenzyl)-1H-1,2,3-triazol-4-yl)propan-2-yl)-4,6-difluoro-1H-indole-2-carboxamide] | – | – | 174 | – | – | – | – | – | –
CC(C)(NC(=O)c1cc2c(Cl)cc(Cl)cc2[nH]1)c1cn(Cc2ccc(Cl)c(Cl)c2)nn1 [JS-2-44, 4,6-Dichloro-N-(2-(1-(3,4-dichlorobenzyl)-1H-1,2,3-triazol-4-yl)propan-2-yl)-1H-indole-2-carboxamide] | 2.95 | 3.24 | 210 | – | 209 | 7.63 | 9.12 | 27.48 | IC50 [5]: 10.6 µM; reduction in the number of Toxoplasma cysts in the brain [6]: over 90%; decrease in brain cysts compared to untreated rats [6]: 10 fold
NC[C@@H]1O[C@H](O[C@H]2[C@@H](O)[C@H](O[C@@H]3[C@@H](O)[C@H](N)C[C@H](N)[C@H]3O[C@H]3O[C@H](CO)[C@@H](O)[C@H](O)[C@H]3N)O[C@@H]2CO)[C@H](N)[C@@H](O)[C@@H]1O [PMO, paromomycin, reference compound] | – | – | – | – | – | 220 | 227 | – | –
